Laboratory results published in ChEMBL document CHEMBL5352422, “Development of l-Dopa-containing diketopiperazines as blood-brain barrier shuttle” (Eur J Med Chem, 2022).
Activity calls are given as the source filed them. The calls are words filed in the database; no cut-off is given here.

Key:
[1] = Stability in human plasma assessed as half life by HPLC method; type: ADME, cell-free
Summary of the method: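 Stock added to 37 °C human plasma diluted with 0.02 M phosphate buffer pH 7.4 to 80% plasma. Aliquots taken over time were quenched with 0.01 M HCl in methanol, centrifuged 5 min at 5000 g, and supernatant analyzed by HPLC-UV. t1/2 and k_obs are means of three experiments ± SD.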

[2] = system: PC-12; assay: Cytoprotective activity against MPP+ induced cell death in rat PC-12 cells at 10 to 500 nM preincubated with compound for 24 hrs followed by MPP+ exposure for 24 hrs by MTT assay; type: functional, cell-based; conditions: dose 10-500 nM, time 48.0 hrs
Summary of the method: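 PC12 cells in RPMI with horse and fetal calf serum on polylysine-coated flasks. Pretreated 24 h with compound (10–500 nM), then 25 µM MPP+ for a further 24 h. MTT formazan solubilized in SDS/HCl, read at 550 nm. Expressed as % of untreated control absorbance; n = 3, mean ± SD.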

[3] = Genotoxicity in human Lymphocyte assessed as micronuclei formation measured per 1000 cells at 250 nM incubated for 72 hrs giemsa staining based analysis (reference value: 4.5 to 17.9); type: toxicity, cell-based; conditions: 0.25 µM
Summary of the method: (§1)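 Human whole-blood lymphocyte cultures with phytohemagglutinin, incubated with compound for 72 h at 37 °C. Cytochalasin B added at 44 h. Cells fixed in ice-cold methanol/acetic acid 1:1, cytospun, Giemsa-stained. At least 1000 binucleated lymphocytes per concentration scored for micronuclei by one observer.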

[4] = Induction of DNA damage in Primary human whole blood cell assessed as total DNA damage score at 50 nM incubated for 24 hrs by Comet assay (reference value: 35.4 to 77.9); type: functional
[5] = Antioxidant activity against Primary human whole blood cell assessed as trolox equivalent of total antioxidant capacity at 10 nM incubated for 24 hrs (19.3 to 32.5 mmolequiv/L ); type: functional
[6] = Antioxidant activity against rat Cerebral cortex cell assessed as trolox equivalent of total antioxidant capacity at 10 nM incubated for 24 hrs (14.7 to 27.5 mmolequiv/L ); type: functional, Cerebral cortex neuron
[7] = Induction of DNA damage in rat Cerebral cortex cell assessed as total DNA damage score at 250 nM incubated for 24 hrs by Comet assay (reference value: 36.8 to 89.2); type: functional, Cerebral cortex neuron
[8] = Induction of DNA damage in rat Cerebral cortex cell assessed as 8-OH-dG adducts formation at 250 nM incubated for 24 hrs by […] (reference value: 0.14 to 1.92 pg/ml); type: functional, Cerebral cortex neuron
[9] = Antioxidant activity against rat Cerebral cortex cell assessed as H2O2 equivalent of total oxidative stress at 250 nM incubated for 24 hrs (0.7 to 2.3 micromolequiv/L); type: functional, Cerebral cortex neuron
[10] = Stability of the compound in stimulated gastric fluid at 40 mg/ml pepsin by measuring observed rate constant measured upto 60 mins by HPLC analysis; type: ADME; conditions: simulated gi fluid, 1 h
Summary of the method: (§2)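 USP simulated gastric fluid containing pepsin, preheated, in a 37 °C shaking water bath. Samples at 0, 15, 30 and 60 min were deproteinized with ice-cold acetonitrile containing 0.5% formic acid, centrifuged at 4 °C, filtered and analyzed by HPLC. Means of three experiments.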

[11] = Genotoxicity in human Lymphocyte assessed as micronuclei formation measured per 1000 cells at 10 nM incubated for 72 hrs giemsa staining based analysis (reference value: 4.5 to 17.9); type: toxicity, cell-based; conditions: 0.01 µM; summary of the method: as §1
[12] = Antioxidant activity against rat Cerebral cortex cell assessed as trolox equivalent of total antioxidant capacity at 50 nM incubated for 24 hrs (14.7 to 27.5 mmolequiv/L ); type: functional, Cerebral cortex neuron
[13] = Induction of DNA damage in rat Cerebral cortex cell assessed as 8-OH-dG adducts formation at 50 nM incubated for 24 hrs by […] (reference value: 0.14 to 1.92 pg/ml); type: functional, Cerebral cortex neuron
Summary of the method: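 Primary rat cerebral cortex neurons from fetuses, grown in neurobasal medium with FCS on poly-D-lysine flasks and used after 8 days. Aqueous compound at 10–500 nM for 24 h at 37 °C. Untreated cultures served as negative control and MMC 10^-7 M as positive control. 8-OH-dG measured with a commercial ELISA-type kit and reported in pg/mL. Four independent experiments, mean ± SD.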

[14] = Antioxidant activity against Primary human whole blood cell assessed as H2O2 equivalent of total oxidative stress at 250 nM incubated for 24 hrs (0.6 to 1.9 micromolequiv/L); type: functional
[15] = Antioxidant activity against Primary human whole blood cell assessed as trolox equivalent of total antioxidant capacity at 50 nM incubated for 24 hrs (19.3 to 32.5 mmolequiv/L ); type: functional
[16] = Induction of DNA damage in Primary human whole blood cell assessed as 8-OH-dG adducts formation at 500 nM incubated for 24 hrs by […] (reference value: 0.12 to 2.21 pg/ml); type: functional
[17] = Stability of the compound in stimulated gastric fluid at 40 mg/ml pepsin by measuring half life measured upto 60 mins by HPLC analysis; type: ADME; conditions: simulated gastric fluid with pepsin; summary of the method: as §2
[18] = Genotoxicity in human Lymphocyte assessed as sister chromatid exchange measured per cells at 500 nM incubated for 72 hrs giemsa staining based fluorescence method (reference value: 6.6 to 14.3); type: toxicity, cell-based; conditions: 0.5 µM
[19] = Antioxidant activity against Primary human whole blood cell assessed as trolox equivalent of total antioxidant capacity at 100 nM incubated for 24 hrs (19.3 to 32.5 mmolequiv/L ); type: functional
[20] = system: PC-12; assay: Upregulation of Gpx expression in MPP+ induced rat PC-12 cells at 100 nM pretreated with compound for 24 hrs followed by MPP+ stimulation and measured after 6 hrs; type: functional, cell-based; conditions: time 30.0 hrs
Summary of the method: (§3)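 PC12 cells pretreated 24 h with compound, then exposed to 25 μM MPP+ for 6 h. mRNA quantified by real-time PCR (95 °C 3 min, then 40 cycles of 95 °C 10 s and 62 °C 30 s), samples in triplicate. Values normalized to β-actin, expressed as 2^-ΔΔCt with untreated cells set to 1.0. n = 3.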

[21] = Stability of the compound in stimulated intestinal fluid at 40 mg/ml pancreatin by measuring observed rate constant measured upto 180 mins by HPLC analysis; type: ADME; conditions: simulated gi fluid, 3 h
Summary of the method: (§4)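 USP simulated intestinal fluid containing pancreatin, in a 37 °C shaking water bath. Samples at 0, 60, 120 and 180 min were quenched with ice-cold acetonitrile containing 0.5% formic acid, centrifuged at 4 °C for 10 min, filtered and analyzed by HPLC. Means of three experiments ± SD.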

[22] = Stability of the compound in stimulated intestinal fluid at 40 mg/ml pancreatin by measuring half life measured upto 180 mins by HPLC analysis; type: ADME; conditions: simulated intestinal fluid with pancreatin; summary of the method: as §4
[23] = system: PC-12; assay: Upregulation of GR expression in MPP+ induced rat PC-12 cells at 100 nM pretreated with compound for 24 hrs followed by MPP+ stimulation and measured after 6 hrs; type: functional, cell-based; conditions: time 30.0 hrs; summary of the method: as §3
[24] = system: PC-12; assay: Upregulation of GCLM expression in MPP+ induced rat PC-12 cells at 100 nM pretreated with compound for 24 hrs followed by MPP+ stimulation and measured after 6 hrs; type: functional, cell-based; conditions: time 30.0 hrs; summary of the method: as §3

half-life [1] | Kobs [10] | half-life [17] | Compound | Activity [2] | Activity [3] | Activity [4] | Activity [5] | Activity [6] | Activity [7] | Activity [8] | Activity [9] | Activity [11] | Activity [12] | Activity [13] | Activity [14] | Activity [15] | Activity [16] | Activity [18] | Activity [19] | further results
0.096 h | 0.031 h⁻¹ | 22.4 h | C=CCSC[C@H]1NC(=O)[C@H](Cc2ccc(OC(C)=O)c(OC(C)=O)c2)NC1=O | Active | 5.2 | 35.7 | 19.2 mmolequiv/L | 15.1 mmolequiv/L | 37.4 | 0.15 pg/mL | 0.7 umolequiv/L | 4.7 | 14.3 mmolequiv/L | 0.13 pg/mL | 0.7 umolequiv/L | 19.4 mmolequiv/L | 0.13 pg/mL | 7 | 19.7 mmolequiv/L | 
2.09 h | 0.012 h⁻¹ | 57.1 h | C#CCSC[C@H]1NC(=O)[C@H](Cc2ccc(OC(C)=O)c(OC(C)=O)c2)NC1=O | Active | 5.1 | 35.8 | 19.4 mmolequiv/L | 14.7 mmolequiv/L | 37.6 | 0.14 pg/mL | 0.6 umolequiv/L | 4.6 | 15.5 mmolequiv/L | 0.14 pg/mL | 0.7 umolequiv/L | 19.5 mmolequiv/L | 0.13 pg/mL | 6.9 | 19.5 mmolequiv/L | Activity [20]: Active; Kobs [21]: 0.27 h⁻¹; half-life [22]: 2.57 h; Activity [23]: Active; Activity [24]: Active
